Experimental data from ChEMBL document CHEMBL1212783, “Cellular pharmacology of the anti-hepatitis B virus agent beta-L-2',3'-didehydro-2',3'-dideoxy-N4-hydroxycytidine: relevance for activation in HepG2 cells” (Antimicrob Agents Chemother, 2010).
Values belong to the molecule of their own block, whether it stands above or below them.

What was measured:
HepG2 [1] = assay: Drug metabolism in human HepG2 cells assessed as compound monophosphate level per 10^6 cells at 10 uM after 24 hrs by reversed-phase HPLC analysis; assay type: ADME, cell-based; settings: hepg2, 24 h
Method in brief: (§1)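 HepG2 cells were grown in DMEM with 10% FBS and 1 mM pyruvate at 37°C, 5% CO2. They were seeded at 2.5 × 10^6/well and exposed after adherence to 2 or 10 μM [3H]-labelled nucleoside (440 or 1,000 dpm/pmol) for 6–24 h. Cells were washed in ice-cold PBS, trypsinized and counted (viability >95%). Metabolites were extracted twice in 60% methanol at −20°C for 16 h. Extracts were separated by ion-pair reverse-phase C18 HPLC and counted by fraction scintillation. Phosphates were identified by UV spectra, a triphosphate standard and alkaline phosphatase digestion.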

HepG2 [2] = assay: Drug metabolism in human HepG2 cells assessed as compound monophosphate level per 10^6 cells at 2 uM after 12 hrs by reversed-phase HPLC analysis; assay type: ADME, cell-based; settings: hepg2, 12 h; method in brief: as §1
HepG2 [3] = assay: Drug metabolism in human HepG2 cells assessed as compound monophosphate level per 10^6 cells at 2 uM after 6 hrs by reversed-phase HPLC analysis; assay type: ADME, cell-based; settings: hepg2, 6 h; method in brief: as §1
HepG2 [4] = assay: Drug metabolism in human HepG2 cells assessed as compound diphosphate level per 10^6 cells at 10 uM after 12 hrs by reversed-phase HPLC analysis; assay type: ADME, cell-based; settings: hepg2, 12 h; method in brief: as §1
HepG2 [5] = assay: Drug metabolism in human HepG2 cells assessed as compound monophosphate level per 10^6 cells at 2 uM after 24 hrs by reversed-phase HPLC analysis; assay type: ADME, cell-based; settings: hepg2, 24 h; method in brief: as §1
HepG2 [6] = assay: Drug metabolism in human HepG2 cells assessed as compound triphosphate level per 10^6 cells at 10 uM after 12 hrs by reversed-phase HPLC analysis; assay type: ADME, cell-based; settings: hepg2, 12 h; method in brief: as §1
HepG2 [7] = assay: Drug metabolism in human HepG2 cells assessed as compound diphosphate level per 10^6 cells at 2 uM after 18 hrs by reversed-phase HPLC analysis; assay type: ADME, cell-based; settings: hepg2, 18 h; method in brief: as §1
[8] = Cytotoxicity against human HepG2 cells at 2 uM after 48 hrs; assay type: cell-based; settings: read-out: INH
Method in brief: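 HepG2 cells were preincubated 24 h with 3 μM 3-deazauridine, then exposed for a second 24 h to 3 μM deazauridine plus 2 μM tritiated test nucleoside. Read-out was inhibition of HepG2 cell growth over the 48 h.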

HepG2 [9] = assay: Drug metabolism in human HepG2 cells assessed as compound diphosphate level per 10^6 cells at 10 uM after 24 hrs by reversed-phase HPLC analysis; assay type: ADME, cell-based; settings: hepg2, 24 h; method in brief: as §1
HepG2 [10] = assay: Drug metabolism in human HepG2 cells assessed as compound diphosphate level per 10^6 cells at 2 uM after 12 hrs by reversed-phase HPLC analysis; assay type: ADME, cell-based; settings: hepg2, 12 h; method in brief: as §1
HepG2 [11] = assay: Drug metabolism in human HepG2 cells assessed as compound triphosphate level per 10^6 cells at 2 uM after 6 hrs by reversed-phase HPLC analysis; assay type: ADME, cell-based; settings: hepg2, 6 h; method in brief: as §1
HepG2 [12] = assay: Drug metabolism in human HepG2 cells assessed as compound monophosphate level per 10^6 cells at 10 uM after 6 hrs by reversed-phase HPLC analysis; assay type: ADME, cell-based; settings: hepg2, 6 h; method in brief: as §1
HepG2 [13] = assay: Drug metabolism in human HepG2 cells assessed as compound triphosphate level per 10^6 cells at 2 uM after 24 hrs by reversed-phase HPLC analysis; assay type: ADME, cell-based; settings: hepg2, 24 h; method in brief: as §1
Hepatitis B virus [14] = assay: Antiviral activity against HBV infected in human HepG2(2.2.15) cells; assay type: functional; settings: read-out: ED50 (the source's name)
HepG2 [15] = assay: Drug metabolism in human HepG2 cells assessed as compound triphosphate level per 10^6 cells at 2 uM after 18 hrs by reversed-phase HPLC analysis; assay type: ADME, cell-based; settings: hepg2, 18 h; method in brief: as §1
HepG2 [16] = assay: Drug metabolism in human HepG2 cells assessed as compound monophosphate level per 10^6 cells at 2 uM after 18 hrs by reversed-phase HPLC analysis; assay type: ADME, cell-based; settings: hepg2, 18 h; method in brief: as §1
HepG2 [17] = assay: Drug metabolism in human HepG2 cells assessed as compound triphosphate level per 10^6 cells at 2 uM after 12 hrs by reversed-phase HPLC analysis; assay type: ADME, cell-based; settings: hepg2, 12 h; method in brief: as §1
HepG2 [18] = assay: Drug metabolism in human HepG2 cells assessed as compound monophosphate level per 10^6 cells at 10 uM after 18 hrs by reversed-phase HPLC analysis; assay type: ADME, cell-based; settings: hepg2, 18 h; method in brief: as §1
HepG2 [19] = assay: Drug metabolism in human HepG2 cells assessed as compound diphosphate level per 10^6 cells at 2 uM after 24 hrs by reversed-phase HPLC analysis; assay type: ADME, cell-based; settings: hepg2, 24 h; method in brief: as §1
HepG2 [20] = assay: Drug metabolism in human HepG2 cells assessed as compound diphosphate level per 10^6 cells at 10 uM after 6 hrs by reversed-phase HPLC analysis; assay type: ADME, cell-based; settings: hepg2, 6 h; method in brief: as §1
HepG2 [21] = assay: Drug metabolism in human HepG2 cells assessed as compound diphosphate level per 10^6 cells at 2 uM after 6 hrs by reversed-phase HPLC analysis; assay type: ADME, cell-based; settings: hepg2, 6 h; method in brief: as §1
HepG2 [22] = assay: Drug metabolism in human HepG2 cells assessed as compound diphosphate level per 10^6 cells at 10 uM after 18 hrs by reversed-phase HPLC analysis; assay type: ADME, cell-based; settings: hepg2, 18 h; method in brief: as §1
HepG2 [23] = assay: Drug metabolism in human HepG2 cells assessed as compound monophosphate level per 10^6 cells at 10 uM after 12 hrs by reversed-phase HPLC analysis; assay type: ADME, cell-based; settings: hepg2, 12 h; method in brief: as §1
HepG2 [24] = assay: Drug metabolism in human HepG2 cells assessed as compound triphosphate level per 10^6 cells at 10 uM after 6 hrs by reversed-phase HPLC analysis; assay type: ADME, cell-based; settings: hepg2, 6 h; method in brief: as §1
HepG2 [25] = assay: Drug metabolism in human HepG2 cells assessed as compound triphosphate level per 10^6 cells at 10 uM after 18 hrs by reversed-phase HPLC analysis; assay type: ADME, cell-based; settings: hepg2, 18 h; method in brief: as §1
HepG2 [26] = assay: Drug metabolism in human HepG2 cells assessed as compound triphosphate level per 10^6 cells at 10 uM after 24 hrs by reversed-phase HPLC analysis; assay type: ADME, cell-based; settings: hepg2, 24 h; method in brief: as §1
Hepatitis B virus [27] = assay: Inhibition of HBV DNA polymerase at 1 uM
[28] = Half life in human HepG2 cells by HPLC analysis; assay type: ADME, cell-based
Method in brief: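 HepG2 cells (1.5 × 10^6/well) were loaded 24 h with 10 μM [3H]-labelled nucleoside, washed three times and chased in drug-free medium. Cells were harvested at intervals, then counted and methanol-extracted. Mono-, di- and triphosphates were quantified by radio-HPLC. t1/2 was calculated as 0.693/κ, where κ is the terminal slope of a semilog plot of intracellular phosphate level versus time.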

[29] = Cytotoxicity against human HepG2 cells; assay type: cell-based; settings: read-out: CD50 (the source's name)

Stability (HepG2 [1]): 11.5 pmol | Stability (HepG2 [2]): 1.3 pmol | Stability (HepG2 [3]): 0.5 pmol | Stability (HepG2 [4]): 22.6 pmol | Stability (HepG2 [5]): 4 pmol | Stability (HepG2 [6]): 10.4 pmol | Stability (HepG2 [7]): 6.6 pmol | Stability (HepG2 [9]): 43.5 pmol | Stability (HepG2 [10]): 4.5 pmol | Stability (HepG2 [11]): 1.1 pmol | Stability (HepG2 [12]): 4.4 pmol | Stability (HepG2 [13]): 5.3 pmol | EC50 (Hepatitis B virus [14]): 0.03 µM | Stability (HepG2 [15]): 3.8 pmol | Stability (HepG2 [16]): 2.3 pmol | Stability (HepG2 [17]): 3.1 pmol | Stability (HepG2 [18]): 7.3 pmol | Stability (HepG2 [19]): 9.8 pmol | Stability (HepG2 [20]): 11.5 pmol | Stability (HepG2 [21]): 1.3 pmol | Stability (HepG2 [22]): 30.3 pmol | Stability (HepG2 [23]): 5.6 pmol | Stability (HepG2 [24]): 5.3 pmol | Stability (HepG2 [25]): 15.2 pmol | Stability (HepG2 [26]): 19.4 pmol
SMILES: O=c1nc(NO)ccn1[C@@H]1C=C[C@H](CO)O1
cytotoxicity at 48 h, 2 µM [8]: 11%

inhibition (Hepatitis B virus [27]): 90% | half-life [28]: 29.7 h
SMILES: O=c1nc(NO)ccn1[C@@H]1C=C[C@H](COP(=O)(O)OP(=O)(O)OP(=O)(O)O)O1

SMILES: Nc1ccn([C@@H]2C=C[C@H](CO)O2)c(=O)n1
CC50 [29]: 20 µM

half-life [28]: 18.6 h
SMILES: O=c1nc(NO)ccn1[C@@H]1C=C[C@H](COP(=O)(O)OP(=O)(O)O)O1
